Measured values from the array DNA melting data of Ke et al. (doi:10.1101/2024.01.08.574731).

Key:
[1] = folding enthalpy; higher = less favourable; fluorescence melt of hairpins on a sequencing array, two-state fit; settings: sodium 0.088 M
Procedure, shortened: (§1)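 Bootstrapped two-state fits yielded melting temperature and folding enthalpy for library hairpins. Cy3 fluorescence, with annealed Cy3 and quencher oligos, was imaged on a sequenced MiSeq flow cell in 50 mM Na-HEPES pH 8.0, 25 mM NaCl in 2.5 °C steps up to 60 °C, and normalised to pre-quench Cy3 and to control constructs. Four replicates were combined by inverse variance, and fitted temperatures were raised by 9.35 °C to match UV melts.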

[2] = melting temperature; fluorescence melt of hairpins on a sequencing array, two-state fit, raised by 9.35 °C to match UV melts; settings: sodium 0.088 M
Procedure, shortened: as §1

Row | Sequence | folding enthalpy [1] [kcal/mol] | Tm [2] [°C]
1 | GCCCCGCGAAAGCGAAGC ((..(((....)))..)) | -8.06 | 39.2
2 | GCCCCGCGAAAGCGTAGC ((..(((....)))..)) | -9.13 | 35.8
3 | GCCCCGCGAAAGCGTCGC ((..(((....)))..)) | -8.15 | 28.8
4 | GCCCCGCGAAAGCGTGGC (((.(((....))).))) | -25.4 | 67.4
5 | GCCCCGGGAAACCGAGGC (((.(((....))).))) | -29.5 | 54.1
6 | GCCCCGGGAAACCGGGAC (.(((((....))))).) | -12.2 | 53.7
7 | GCCCCGTCGAAAGACGGC (((..(((....)))))) | -4.65 | 34.4
8 | GCCCCTCGAAAGAGTGGC (((.(((....))).))) | -38 | 52.6
9 | GCCCCTGGAAACAGGGAC (.(((((....))))).) | -13.9 | 51.1
10 | GCCCCTGGAAACGGGGGC (((((.(....).))))) | -33.7 | 66.6
11 | GCCCGACCGAAAGGTGGC (((..(((....)))))) | -17.1 | 51
12 | GCCCGACGAAAGTCAGGC (((.(((....))).))) | -31.8 | 57.3
13 | GCCCGACGAAAGTCTGGC (((.(((....))).))) | -32.4 | 55.5
14 | GCCCGAGCGAAAGCTGGC (((..(((....)))))) | -16.1 | 50.9
15 | GCCCGAGGAAACCCAGGC (((.(.(....).).))) | -16.5 | 28.1
16 | GCCCGAGGAAACCCGAGC ((.((.(....).)).)) | -17.1 | 30.8
17 | GCCCGAGGAAACCCGGAC (.(((.(....).))).) | -19.3 | 32.7
18 | GCCCGAGGAAACCCGGGC (((((.(....).))))) | -40.6 | 60.6
19 | GCCCGAGGAAACTCGAGC ((.((((....)))).)) | -31 | 48.4
20 | GCCCGAGGAAACTTGGGC ((((.((....)).)))) | -41.1 | 58.1
21 | GCCCGCACGAAAGTGGGC (((..(((....)))))) | -24 | 57.4
22 | GCCCGCCCGAAAGGGGGC (((..(((....)))))) | -13.2 | 60.2
23 | GCCCGCGAAAGCGAGGGC ((((((....)))..))) | -28 | 68.7

Row | Sequence | folding enthalpy [1] [kcal/mol] | Tm [2] [°C]
24 | GCCCGCGAAAGCGATGGC ((((((....)))..))) | -19.8 | 62
25 | GCCCGGCGAAAGCACGGC (((..((....))..))) | -13.3 | 57.1
26 | GCCCGGCGAAAGCCAAGC ((..(((....)))..)) | -10.7 | 35.7
27 | GCCCGGCGAAAGCCCAGC ((..(((....)))..)) | -9.79 | 32.7
28 | GCCCGGCGAAAGCCCTGC ((..(((....)))..)) | -8.41 | 30.7
29 | GCCCGGCGAAAGCCGCGC ((.((((....)))).)) | -17.4 | 60.1
30 | GCCCGGCGAAAGCCGTGC ((.((((....)))).)) | -13.9 | 59.8
31 | GCCCGGCGAAAGCCTGGC (((.(((....))).))) | -25.8 | 64.6
32 | GCCCGGCGAAAGCGGTGC ((.(.((....)).).)) | -15.6 | 56.5
33 | GCCCGGCGAAAGCTAGGC (((..((....))..))) | -21.5 | 56.7
34 | GCCCGGCGAAAGCTCGGC (((..((....))..))) | -16.4 | 52.7
35 | GCCCGGCGAAAGCTGCGC ((.(.((....)).).)) | -17.6 | 44.2
36 | GCCCGGGGAAACCCGAGC ((.((((....)))).)) | -25.2 | 52.9
37 | GCCCGGGGAAACTCGGGC (((((.(....).))))) | -37.5 | 67.2
38 | GCCCGTACGAAAGTAGGC (((..(((....)))))) | -17.9 | 46.3
39 | GCCCGTGGAAACACGGAC (.(((((....))))).) | -14.5 | 50.2
40 | GCCCTAACGAAAGTTGGC (((..(((....)))))) | -20.7 | 38.5
41 | GCCCTAGGAAACCAGGGC (((((.(....).))))) | -47 | 52.5
42 | GCCCTAGGAAACTAGGGC (((((((....))))))) | -31.2 | 67.5
43 | GCCCTAGGAAACTGGGGC ((((.((....)).)))) | -33.7 | 55.4
44 | GCCCTCCGAAAGGAGGC (((.(((....)))))) | -11.9 | 61.2
45 | GCCCTCGAAAGAGTGGGC ((((((....)))..))) | -25.6 | 52.7
